CTSL1 counter: blocks F. hepatica cathepsin L1 in PFM18AAP counter-screen; recombinant F. hepatica cathepsin L1, Z-Leu-Arg-MCA fluorescence; hit rate 0.49% among 300,000; AID 1906; inhibition, % at 5.96 µM;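 active = inhibition above the mean of all tested compounds plus 3 SD, set per screening campaign, cut at about 17% in these data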
VIM-2 inh: blocks Pseudomonas aeruginosa VIM-2 metallo-beta-lactamase; purified VIM-2, nitrocefin hydrolysis, epi-absorbance fluorescence; inhibition, % at 5.6 µM; hit rate 0.89% among 290,000;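 active = inhibition above the mean of all tested compounds plus 3 SD, cutoff set per screening run, cut at about 7.5% in these data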;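 note: red hydrolysis product quenches plate fluorescence so inhibitors raise well fluorescence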
PfM18AAP inh: PfM18AAP enzyme inhibition | recombinant PfM18AAP, H-Glu-NHMec fluorogenic cleavage | inhibition, % at 7.35 µM | hit rate 1.2% among 290,000;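 active = inhibition above the campaign mean inhibition over all tested compounds plus 3 SD, cut at about 28% in these data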
IMP-1 inh: inhibitors of Pseudomonas aeruginosa IMP-1 metallo-beta-lactamase. hit rate 0.45% among 290,000. inhibition, % at 5.6 µM. purified IMP-1, nitrocefin hydrolysis, epi-absorbance fluorescence;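 active = inhibition above the mean plus 3 SD of all compounds in the same screening run, cut at about 4.5% in these data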
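System – purified recombinant IMP-1 beta-lactamase · Input – IMP-1 dispensed at 0.2 nM · Timing – 15 min preincubation plus 25 min reaction at 25 °C · Signal – Epi-absorbance fluorescence, 480 nm excitation, 530 nm emission · Measure – percent IMP-1 inhibition derived from blank-referenced optical density · Controls – Enzyme-plus-DMSO low control, enzyme-free DMSO high control · Replication – singlicate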
Of the large screens only hits and unclear results are named; the others gave an inactive call. This is a sample that favours compounds with a hit; in the whole collection about 2.7% have one here.

CSc1nc2sc3c(c2c(=O)n1C)CCC3	VIM-2 inh 7.7
CC(=O)N1CC23C=CC(CC2CC12CCCCCC2)O3 (stereo not given)	none
Cc1c(NC(=O)COC(=O)CCC(=O)c2ccc(Cl)cc2)c(=O)n(-c2ccccc2)n1C	none
Cc1c(NC(=S)N/N=C/c2ccc(Br)cc2)c(=O)n(-c2ccccc2)n1C	none
COc1ccc(NC(=O)c2cccnc2NCCc2ccccc2)cc1	CTSL1 counter 44.5
FC(F)(F)c1ccc2c(c1)NCC1CCCN21 (stereo not given)	CTSL1 counter 22
O=C1C=C(Nc2cccc3cccnc23)c2ccccc2C1=O	CTSL1 counter 20
O=C(CNCc1ccc(F)cc1)Nc1ccccc1[N+](=O)[O-]	none
O=C1C=C(Nc2ccccc2)C(=O)c2ccccc21	none
O=C(O)CS(=O)(=O)c1ccc(Oc2ccc(S(=O)(=O)CC(=O)O)cc2)cc1	none
COc1cccc(/C=N/NC(=S)Nc2cccnc2)c1	none
O=C(CCl)NCc1c(Cl)cccc1-n1cccc1	CTSL1 counter 17.5
O=C(OCc1nnc(-c2ccccc2)o1)c1cc2ccccc2cc1O	none
Cc1cccc(C(=O)N/N=C/c2coc3ccccc3c2=O)c1	IMP-1 inh 5.8
CCOC(=O)C1=C(C)Nc2sc(C(=O)c3ccc(C)cc3)c(N)c2C1c1ccc(C(=O)OC)cc1 (stereo not given)	VIM-2 inh 7.8
COc1ccc(-c2oc(NC(=O)CSc3nncn3C)c(C#N)c2-c2ccc(OC)cc2)cc1	CTSL1 counter 30.3
CC(=O)c1ccc2c(c1)C1C=CCC1C(c1ccc(S(=O)(=O)N3CCOCC3)cc1)N2 (stereo not given)	none
Cc1ccc(O)c(NC(=O)C2CC(c3cccc(Br)c3)=NO2)c1 (stereo not given)	none
O=C(Nc1ccccc1C(=O)N1CCCCC1)c1ccc(Cl)cc1Cl	none
Cc1nc(SCc2nc3ccccc3[nH]2)c2oc3ccccc3c2n1	VIM-2 inh 13
Nc1ccc(N2CCCCC2)c2nonc12	CTSL1 counter 79
COc1ccccc1C(=O)NCC(=O)OCC(=O)Nc1cccc(S(=O)(=O)N(C)C)c1	none
Cc1c(O)ccc(-c2n[nH]c(C(=O)O)c2-c2nc3ccccc3s2)c1O	PfM18AAP inh 30
CCn1cc(C(=O)O)c(=O)c2cc(S(=O)(=O)N(C)C)ccc21	VIM-2 inh 8.7
O=C1C(=O)c2ccccc2C([O-])=C1[n+]1ccccc1	none
OCCOCCn1c(C(CO)Nc2nc(-c3cccc(Br)c3)cs2)nc2ccccc21 (stereo not given)	none (no result: VIM-2 inh, PfM18AAP inh, IMP-1 inh)
O=C1C(Nc2ccccc2)=C/C(=N/S(=O)(=O)c2cccs2)c2ccccc21	CTSL1 counter 81.7
COC(=O)c1cccc2nc3c(C(C)O)cccc3nc12 (stereo not given)	CTSL1 counter 87 (no result: VIM-2 inh, PfM18AAP inh, IMP-1 inh)
CCn1c2ccccc2c2nc3cc(OC)c(OC)cc3nc21	none
COc1ccc(N=Cc2sc(O)c3ccccc23)cc1	IMP-1 inh 8.3
CNC(=O)COc1ncnc2sccc12	none (no result: CTSL1 counter)
Cc1ccc2cc(C)c3nnc(SCC(=O)NCc4ccco4)n3c2c1	none
Cc1cc(N2C(=O)[C@@H]3[C@H](C2=O)[C@@H]2C[C@H]3C(Br)C2Br)no1 (stereo not given in full)	none
COc1cccc(CNC(=S)Nc2cc(OC)ccc2OC)c1	none
O=C1/C(=C\c2ccco2)SC(=S)N1c1ccccc1	none
Cc1cccc(C(=O)NCC(=O)NCC2COc3ccccc3O2)c1 (stereo not given)	none (no result: VIM-2 inh, PfM18AAP inh, IMP-1 inh)
CCOc1ccc(Br)cc1CNc1ccc2c(c1)OCCO2	none
O=C1C2C(C(=O)N1/N=C/c1cc(Br)cc([N+](=O)[O-])c1O)C1C=CC2C12CC2 (stereo not given)	IMP-1 inh 7.0
O=C(CSc1ncccn1)n1c2c(c3ccccc31)CCCC2	none
CC(=O)c1c(-c2ccccc2)c2cc(Cl)ccc2n(C)c1=O	none
Oc1cc2c(cc1O)[C@@H](c1ccccc1)CNCC2	PfM18AAP inh 83.0 (no result: CTSL1 counter)
CCNC(=O)CN1C(=O)NC(Cc2ccccc2)(Cc2ccccc2)C1=O	none
NC(=O)c1ccc(-n2nnnc2SCC(=O)Nc2ccccc2)cc1	none
O=C1C=C(Nc2ccccc2C(=O)O)c2ccccc2C1=O	CTSL1 counter 29
O=S(=O)(CCC1CCCCN1)c1ccccc1 (stereo not given)	none
CC(=O)/C=C(\C)Nc1ccccc1O	PfM18AAP inh 29
CCOC(=O)N1CCN(S(=O)(=O)c2ccc(C(=O)NNc3nc4ccc(Cl)cc4s3)cc2)CC1	none
CCc1nn(CC(=O)NCCN2CCN(C)CC2)c(=O)c2cc3c(OC)cccc3n12	VIM-2 inh 12
O=S(=O)(c1cccc(S(=O)(=O)N2CCC(N3CCCCC3)CC2)c1)N1CCOCC1	none (no result: CTSL1 counter)
CC(C)NC(=O)c1cccc2c1-c1ccccc1C2=O	none
O=C1CSC(=S)N1/N=C/c1ccc(C(F)(F)F)cc1	PfM18AAP inh 30.8
COc1cc(C(=O)NC2=NCCS2)ccc1OCc1c(C)noc1C	CTSL1 counter 37
CC(C)=CCC1=C(OCC(=O)O)C(=O)c2ccccc2C1=O	CTSL1 counter 45
CNc1oc(/C=C/c2ccccc2)nc1C#N	PfM18AAP inh 33.9
CN(C)C(CNC(=O)CCc1c[nH]c2ccccc12)c1ccccc1 (stereo not given)	none
Cn1c(SCC(=O)CC(=O)Nc2ccccc2)nnc1-c1ccc(O)cc1	CTSL1 counter 26.5
COc1ccc(C(=O)/C=C/c2ccccc2)c(O)c1	CTSL1 counter 22.3
O=C(NCCCn1ccnc1)C(=O)NCC1OCCN1S(=O)(=O)c1ccccc1 (stereo not given)	IMP-1 inh 13
Cc1cccc(Nc2c3c(nc4ccccc24)CCC3)c1	none
CC(CNS(=O)(=O)c1ccc(Cl)cc1)n1cncn1 (stereo not given)	none
CCOC(=O)c1c(NC(=O)c2ccc(S(=O)(=O)N3CCOCC3)cc2)sc2c1CCN(C)C2	VIM-2 inh 8.6
COc1cc(NC(=O)c2cc3cccc(OC)c3o2)cc(C(=O)Nc2cccc(C(F)(F)F)c2)c1	none (no result: VIM-2 inh, PfM18AAP inh, IMP-1 inh)
Cc1sc2ncnc(-n3cnc4ccccc43)c2c1C	IMP-1 inh 7.3
NC(=O)C1CCN(C2=C(NS(=O)(=O)c3ccccc3)C(=O)c3ccccc3C2=O)CC1	VIM-2 inh 8.8
COC(=O)c1c(NC(=O)c2ccnn2C)sc(C)c1C	IMP-1 inh 4.7
COC(=O)c1cccc(NC(=O)CSc2nnc(C)o2)c1	IMP-1 inh 7.5
NNC(=O)c1ccc(CSc2nc3ccccc3s2)cc1	none
O=C(Nc1nncs1)C12CC3CC(CC(C3)C1)C2	none
Cc1cc(C)c2sc(N(CCN(C)C)C(=O)c3cc(Cl)sc3Cl)nc2c1	CTSL1 counter 16.7
COc1ccccc1NS(=O)(=O)c1cc(NC(=O)C(C)(C)C)ccc1N1CCOCC1	none (no result: VIM-2 inh, PfM18AAP inh, IMP-1 inh)
Cc1ccccc1C(=O)N/N=C1/SCC(=O)N1Cc1ccccc1	none

Screening results as filed in PubChem BioAssay.
